Assay results as given in ChEMBL document CHEMBL1156325, “Novel acyl coenzyme A (CoA): diacylglycerol acyltransferase-1 inhibitors: synthesis and biological activities of diacylethylenediamine derivatives” (Bioorg Med Chem, 2010).
Converted amounts (≈) assume the structure as drawn.

Tests used:
[1] = Metabolic stability in human liver microsomes at 1 umol/L after 20 mins by HPLC assessed per mg of protein; type: ADME, Microsome; conditions: read-out: Stability
In short: (§1)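 Hepatic microsomes (0.2 mg/mL protein) were incubated at 37 °C for 0 and 20 min with an NADPH-generating system added at 10% of reaction volume. The system held 50 mmol/L MgCl₂, 50 mmol/L glucose-6-phosphate, 5 mmol/L β-NADP⁺ and 15 unit/mL G6PDH. Reactions were stopped with an equal volume of acetonitrile, run in duplicate. Parent disappearance was measured by HPLC-UV and expressed as %/min/mg.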

[2] = Metabolic stability in mouse liver microsomes at 1 umol/L after 20 mins by HPLC assessed per mg of protein; type: ADME, Microsome; conditions: read-out: Stability; in short: as §1
[3] = Metabolic stability in rat liver microsomes at 1 umol/L after 20 mins by HPLC assessed per mg of protein; type: ADME, Microsome; conditions: read-out: Stability; in short: as §1
[4] = molecular target: T1, Diacylglycerol O-acyltransferase 1 (Mus musculus, UniProt Q9Z2A7); assay: Inhibition of DGAT1 in mouse C2C12 cells assessed as suppression of [14C]triglyceride accumulation pretreated for 20 mins before [14C]oleic acid challenge measured after 20 mins by TLC analysis; type: cell-based
T1 sequence (Q9Z2A7 whole entry): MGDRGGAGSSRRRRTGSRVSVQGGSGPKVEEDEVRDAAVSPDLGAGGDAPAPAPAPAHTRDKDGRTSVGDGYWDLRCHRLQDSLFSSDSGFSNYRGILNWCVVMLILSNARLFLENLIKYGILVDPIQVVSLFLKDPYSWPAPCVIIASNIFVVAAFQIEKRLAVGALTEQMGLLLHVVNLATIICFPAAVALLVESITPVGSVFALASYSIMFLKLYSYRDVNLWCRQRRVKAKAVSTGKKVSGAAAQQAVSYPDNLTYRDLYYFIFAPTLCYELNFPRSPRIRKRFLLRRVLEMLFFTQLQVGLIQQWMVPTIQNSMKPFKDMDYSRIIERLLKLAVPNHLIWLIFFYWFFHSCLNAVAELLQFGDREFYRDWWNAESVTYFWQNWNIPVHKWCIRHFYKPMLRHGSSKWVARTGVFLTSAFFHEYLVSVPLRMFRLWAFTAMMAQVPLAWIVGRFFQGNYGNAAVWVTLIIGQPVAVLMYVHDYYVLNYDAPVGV
In short: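 C2C12 cell suspension (10⁶ cells/mL final) was preincubated with serial compound dilutions at 37 °C for 20 min. [¹⁴C]-oleic acid substrate was then added with 0.001% fatty-acid-free BSA, 0.2% ethanol and 0.1% DMSO final. After 20 min at 37 °C, reactions were stopped with chloroform/methanol (1:2). Chloroform-phase lipids were separated by TLC (hexane/ether/ethyl acetate/acetic acid 255:30:15:0.6).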

[5] = molecular target: T2, Diacylglycerol O-acyltransferase 1 (Homo sapiens, UniProt O75907); assay: Inhibition of human DGAT1 expressed in baculovirus infected Sf9 cells using [14C]oleoyl-CoA after 15 mins by TLC analysis
T2 sequence (O75907 whole entry): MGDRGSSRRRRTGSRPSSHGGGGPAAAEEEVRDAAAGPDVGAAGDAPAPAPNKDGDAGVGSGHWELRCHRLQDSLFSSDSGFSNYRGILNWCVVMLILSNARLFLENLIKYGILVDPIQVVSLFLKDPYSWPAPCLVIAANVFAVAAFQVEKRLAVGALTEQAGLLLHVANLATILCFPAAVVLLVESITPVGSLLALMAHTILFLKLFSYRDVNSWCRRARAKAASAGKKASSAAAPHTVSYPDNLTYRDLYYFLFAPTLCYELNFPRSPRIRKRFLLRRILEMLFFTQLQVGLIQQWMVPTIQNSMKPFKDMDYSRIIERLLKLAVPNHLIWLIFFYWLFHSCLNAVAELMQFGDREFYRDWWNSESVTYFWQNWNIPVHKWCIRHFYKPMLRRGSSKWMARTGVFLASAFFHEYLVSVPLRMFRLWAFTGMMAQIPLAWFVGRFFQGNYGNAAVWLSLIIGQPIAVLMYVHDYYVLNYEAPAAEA

[6] = Solubility at pH 6.8; type: physicochemical; conditions: buffer
Mus musculus [7] = assay: Antiobesity activity in C57BL/6 mouse assessed as reduction in mesenteric white adipose tissue weight at 3 mg/kg, po BID for 4 weeks; type: functional; design: scale not given: the % may be the effect or the level left
In short: (§2)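 C57BL/6 mice fed a high-fat diet were dosed orally b.i.d. at 3 mg/kg as a 0.5% MC suspension for four weeks. Endpoints were body weight gain, total food intake, and mesenteric, perirenal and subcutaneous white adipose tissue weights.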

Mus musculus [8] = assay: Toxicity in C57BL/6 mouse assessed as effect on total food intake at 3 mg/kg, po BID for 4 weeks; type: organism-based; design: dose 3 mg/kg, route oral; conditions: in vivo, 672 h; in short: as §2
Mus musculus [9] = assay: Antiobesity activity in C57BL/6 mouse assessed as reduction in subcutaneous white adipose tissue weight at 3 mg/kg, po BID for 4 weeks; type: functional; design: scale not given: the % may be the effect or the level left; in short: as §2
Mus musculus [10] = assay: Antiobesity activity in C57BL/6 mouse assessed as reduction in perirenal white adipose tissue weight at 3 mg/kg, po BID for 4 weeks; type: functional; design: scale not given: the % may be the effect or the level left; in short: as §2
Mus musculus [11] = assay: Antiobesity activity in C57BL/6 mouse assessed as reduction in body weight gain at 3 mg/kg, po BID for 4 weeks; type: functional; design: scale not given: the % may be the effect or the level left; in short: as §2

Structure (SMILES) | remaining at 20 min, 1 µM [1] | remaining at 20 min, 1 µM [2] | remaining at 20 min, 1 µM [3] | IC50 [4] | also measured
O=C(NCCNC(=O)c1cn(-c2ccccc2)nc1C(F)(F)F)c1ccc(Cl)cn1 | 4.8% | 1.8% | 2.6% | 1.2 µM | –
O=C(NCCNC(=O)c1cn(-c2ccccc2)nc1C(F)(F)F)c1ccc(Cl)nc1 | 2.2% | 0% | 1.1% | 0.37 µM | –
CCOc1ccc(C(=O)N[C@@H](CO)CNC(=O)c2cn(-c3ccccc3)nc2C(F)(F)F)cc1 | – | – | – | – | IC50 [5]: > 10 µM
CCOc1ccc(C(=O)NCCNC(=O)c2cn(C3CCCCC3)nc2C(F)(F)F)cc1 | 8.7% | 7.8% | 11% | 0.65 µM | –
CCOc1ccc(C(=O)NCCNC(=O)c2cn(-c3cccnc3)nc2C(F)(F)F)cc1 | – | – | – | 3.4 µM | –
O=C(NCCNC(=O)c1cn(-c2ccccc2)nc1C(F)(F)F)c1ccc(-n2cccn2)cc1 | 5.9% | 3.5% | 6.5% | 0.4 µM | –
CCOc1ccc(C(=O)NC[C@H](CO)NC(=O)c2cn(-c3ccccc3)nc2C(F)(F)F)cc1 | – | – | – | – | IC50 [5]: > 10 µM
CCOc1cccc(C(=O)NCCNC(=O)c2cn(-c3ccccc3)nc2C(F)(F)F)c1 | 14% | 19% | 8.3% | 5.1 µM | –
CCOc1ccc(C(=O)NC[C@@H](CO)NC(=O)c2cn(-c3ccccc3)nc2C(F)(F)F)cc1 | – | – | – | – | IC50 [5]: > 10 µM
O=C(NCCNC(=O)c1cn(-c2ccccc2)nc1C(F)(F)F)c1ccc(OCC(F)(F)F)nc1 | 2.1% | 0% | 0.4% | 0.044 µM | Activity (Mus musculus [7]): -25%; Activity (Mus musculus [8]): Non-toxic; Activity (Mus musculus [9]): -2.8%; Activity (Mus musculus [10]): -12%; Activity (Mus musculus [11]): -75%
CCOc1ccc(C(=O)NCCNC(=O)c2cn(-c3ccccc3)nc2C(F)(F)F)cn1 | 5.1% | 2.5% | 3.4% | 0.087 µM | –
CCOc1ccc(C(=O)N[C@H](CO)CNC(=O)c2cn(-c3ccccc3)nc2C(F)(F)F)cc1 | – | – | – | – | IC50 [5]: > 10 µM

Second part, led by results:

remaining at 20 min, 1 µM [1] | remaining at 20 min, 1 µM [2] | remaining at 20 min, 1 µM [3] | IC50 [4] | Structure (SMILES) | also measured
5% | 2.5% | 5.8% | 0.26 µM | CCOc1ccc(C(=O)NCCNC(=O)c2cn(-c3ccccc3)nc2C)cc1 | –
14% | 7% | 10% | 0.091 µM | CCOc1ccc(C(=O)NCCNC(=O)c2cn(-c3ccccn3)nc2C(F)(F)F)cc1 | –
5.7% | 0.5% | 18% | 0.61 µM | CCOc1ccc(C(=O)NCCNC(=O)c2cn(-c3ccccc3O)nc2C(F)(F)F)cc1 | –
12% | 14% | 12% | 1.2 µM | CCOc1ccc(C(=O)NCCNC(=O)c2nn(-c3ccccc3)cc2C)cc1 | –
10% | 17% | 14% | – | CCOc1ccc(C(=O)NCCNC(=O)c2nc(-c3ccccc3)c(Cc3ccccc3)s2)cc1 | solubility [6]: < 0.05 µg/mL
5.5% | 7.5% | 18% | – | CCOc1ccc(C(=O)NCCNC(=O)c2cn(Cc3ccccc3)nc2C(F)(F)F)cc1 | –
4.5% | 3.4% | 7.2% | 1.5 µM | CCOc1ccc(C(=O)NCCNC(=O)c2cn(-c3ccc(Cl)cc3)nc2C(F)(F)F)cc1 | –
9% | 7% | 6.5% | 0.077 µM | CCOc1ccc(C(=O)NCCNC(=O)c2cn(-c3ccccc3)nc2C(F)(F)F)cc1 | solubility [6]: 1.1 µg/mL (≈ 2.46 µM)
13% | 16% | 11% | – | CCOc1cc(C)c(C(=O)CCC(=O)Nc2nc(-c3ccccc3)c(Cc3ccccc3)s2)cc1OCC | solubility [6]: 0.08 µg/mL (≈ 0.151 µM)
7.4% | 6.5% | 7.1% | 0.6 µM | CCOc1ccc(C(=O)NCCNC(=O)c2cn(-c3cccc(OCC)c3)nc2C(F)(F)F)cc1 | –
7.5% | 14% | 8.7% | 0.38 µM | CCOc1ccc(C(=O)NCCNC(=O)c2cn(-c3ccc(OCC)cc3)nc2C(F)(F)F)cc1 | –
– | – | – | > 10 µM | CCOc1ccc(C(=O)NCCNC(=O)c2cn(-c3ccncc3)nc2C(F)(F)F)cc1 | –
